Tests used:
[1] = tested on: Staphylococcus aureus; experiment: Antibacterial activity against Staphylococcus aureus ATCC 25923 after 18 hrs by broth microdilution method; format: functional; settings: ATCC 25923, 18 h
How it was run: (§1)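 MIC by broth microdilution per ISO 20776-1:2006 and CLSI M07-A8. Inoculum 10^6 cfu/ml in Mueller-Hinton broth with compound serially diluted, final concentrations 2 to 128 ug/ml, duplicate rows, no-drug growth control. Incubation 18 h at 37 °C. MIC taken as lowest concentration giving complete inhibition of visible growth. Each compound tested at least twice.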

[2] = tested on: Staphylococcus aureus; experiment: Antibacterial activity against Staphylococcus aureus ATCC 29213 after 18 hrs by broth microdilution method; format: functional; settings: ATCC 29213, 18 h; how it was run: as §1
[3] = tested on: Staphylococcus aureus; experiment: Antibacterial activity against Staphylococcus aureus ATCC 9144 after 18 hrs by broth microdilution method; format: functional; settings: ATCC 9144, 18 h; how it was run: as §1
[4] = tested on: Staphylococcus aureus; experiment: Antibacterial activity against Staphylococcus aureus ATCC 6538 after 18 hrs by broth microdilution method; format: functional; settings: ATCC 6538, 18 h; how it was run: as §1
[5] = tested on: Staphylococcus aureus; experiment: Antibacterial activity against Staphylococcus aureus CIP 65.6 after 18 hrs by broth microdilution method; format: functional; settings: CIP 65.6, 18 h; how it was run: as §1
[6] = tested on: Staphylococcus aureus; experiment: Antibacterial activity against Staphylococcus aureus CIP 103428 after 18 hrs by broth microdilution method; format: functional; settings: CIP 103428, 18 h; how it was run: as §1
[7] = tested on: Staphylococcus aureus; experiment: Antibacterial activity against methicillin-resistant Staphylococcus aureus CIP 65.25 after 18 hrs by broth microdilution method; format: functional; settings: CIP 65.25, 18 h
How it was run: (§2)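 Broth microdilution following ISO 20776-1:2006 and CLSI M07-A8, in Mueller-Hinton broth. Inoculum was 10^6 cfu/ml, with compound serial dilutions spanning 2 to 128 ug/ml and a compound-free growth control well. Plates were incubated 18 h at 37 °C. MIC was the lowest concentration giving complete inhibition of visible growth. Each compound was tested at least twice.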

[8] = tested on: Staphylococcus aureus; experiment: Antibacterial activity against methicillin-resistant Staphylococcus aureus ATCC 33592 after 18 hrs by broth microdilution method; format: functional; settings: ATCC 33592, 18 h; how it was run: as §2
[9] = tested on: Staphylococcus aureus; experiment: Antibacterial activity against vancomycin intermediate Staphylococcus aureus […] after 18 hrs by broth microdilution method; format: functional; how it was run: as §2
[10] = tested on: Staphylococcus epidermidis; experiment: Antibacterial activity against Staphylococcus epidermidis ATCC 12228 after 18 hrs by broth microdilution method; format: functional; settings: ATCC 12228, 18 h; how it was run: as §1
[11] = tested on: Staphylococcus epidermidis; experiment: Antibacterial activity against Staphylococcus epidermidis CIP 81.55 after 18 hrs by broth microdilution method; format: functional; settings: CIP 81.55, 18 h; how it was run: as §1
[12] = tested on: Staphylococcus epidermidis; experiment: Antibacterial activity against Staphylococcus epidermidis CIP 103627 after 18 hrs by broth microdilution method; format: functional; settings: CIP 103627, 18 h; how it was run: as §1
[13] = tested on: Streptococcus pneumoniae; experiment: Antibacterial activity against Streptococcus pneumoniae ATCC 49619 after 18 hrs by broth microdilution method; format: functional; settings: ATCC 49619, 18 h
How it was run: (§3)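 MIC by broth microdilution per ISO 20776-1:2006 and CLSI M07-A8. Inoculum 10^6 cfu/ml in Mueller-Hinton broth […]. Compound serially diluted, final 2 to 128 ug/ml, duplicate rows, no-drug growth control. Read after 18 h at 37 °C as lowest concentration fully inhibiting visible growth. At least two experiments.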

[14] = tested on: Streptococcus pneumoniae; experiment: Antibacterial activity against Streptococcus pneumoniae ATCC 6303 after 18 hrs by broth microdilution method; format: functional; settings: ATCC 6303, 18 h; how it was run: as §3
[15] = tested on: Streptococcus agalactiae; experiment: Antibacterial activity against Streptococcus agalactiae ATCC 12400 after 18 hrs by broth microdilution method; format: functional; settings: ATCC 12400, 18 h; how it was run: as §2
[16] = tested on: Streptococcus pyogenes; experiment: Antibacterial activity against Streptococcus pyogenes CIP 104226 after 18 hrs by broth microdilution method; format: functional; settings: CIP 104226, 18 h; how it was run: as §2
[17] = tested on: Streptococcus mitis; experiment: Antibacterial activity against Streptococcus mitis CIP 103335 after 18 hrs by broth microdilution method; format: functional; settings: CIP 103335, 18 h
How it was run: (§4)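 Broth microdilution following ISO 20776-1:2006 and CLSI M07-A8, in Mueller-Hinton broth […]. Inoculum was 10^6 cfu/ml, with compound serial dilutions spanning 2 to 128 ug/ml and a compound-free growth control well. Plates were read after 18 h at 37 °C. MIC was the lowest concentration with no visible growth. Each compound was tested at least twice.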

[18] = tested on: Enterococcus faecium; experiment: Antibacterial activity against Enterococcus faecium CIP 54.32 after 18 hrs by broth microdilution method; format: functional; settings: CIP 54.32, 18 h; how it was run: as §2
[19] = tested on: Enterococcus faecalis; experiment: Antibacterial activity against Enterococcus faecalis ATCC 29212 after 18 hrs by broth microdilution method; format: functional; settings: ATCC 29212, 18 h; how it was run: as §2
[20] = tested on: Escherichia coli; experiment: Antibacterial activity against Escherichia coli ATCC 25922 after 18 hrs by broth microdilution method; format: functional; settings: ATCC 25922, 18 h; how it was run: as §2
[21] = tested on: Haemophilus influenzae; experiment: Antibacterial activity against Haemophilus influenzae ATCC 49766 after 18 hrs by broth microdilution method; format: functional; settings: ATCC 49766, 18 h; how it was run: as §4
[22] = tested on: KB; experiment: Cytotoxicity against human KB cells at 10 uM; format: cell-based
[23] = tested on: HCT-116; experiment: Cytotoxicity against human HCT116 cells at 10 uM; format: cell-based; settings: hct-116, 10 µM
[24] = tested on: MRC5; experiment: Cytotoxicity against human MRC5 cells at 10 uM; format: cell-based; settings: mrc5, 10 µM
[25] = tested on: KB; experiment: Cytotoxicity against human KB cells at 1 uM; format: cell-based
[26] = tested on: HCT-116; experiment: Cytotoxicity against human HCT116 cells at 1 uM; format: cell-based; settings: hct-116, 1 µM
[27] = tested on: MRC5; experiment: Cytotoxicity against human MRC5 cells at 1 uM; format: cell-based; settings: mrc5, 1 µM
[28] = tested on: Klebsiella pneumoniae; experiment: microbe, parasite or virus in culture; settings: ATCC 35657, 18 h
[29] = tested on: Enterobacter cloacae; experiment: microbe, parasite or virus in culture; settings: ATCC 13047, 18 h
[30] = tested on: Serratia marcescens; experiment: microbe, parasite or virus in culture; settings: CIP 103551, 18 h
[31] = tested on: Pseudomonas aeruginosa; experiment: microbe, parasite or virus in culture; settings: CIP 5933, 18 h
[32] = tested on: Acinetobacter baumannii; experiment: microbe, parasite or virus in culture; settings: ATCC 19606 = CIP 70.34 = JCM 6841, 18 h

Cl.Cl.NCC(NO)c1c[nH]c2ccccc12 (centres undefined)
64 µg/mL: MIC [7] | MIC [8]
32 µg/mL: MIC [1] | MIC [2] | MIC [3] | MIC [4] | MIC [5] | MIC [6] | MIC [9] | MIC [10] | MIC [11] | MIC [12]
Non-toxic: Activity [22] | Activity [23] | Activity [24] | Activity [25] | Activity [26] | Activity [27]
> 128 µg/mL: MIC [13] | MIC [14] | MIC [15] | MIC [16] | MIC [17] | MIC [18] | MIC [19] | MIC [20] | MIC [21] | MIC [28] | MIC [29] | MIC [30] | MIC [31] | MIC [32]

Cl.Cl.NCC(NO)c1c[nH]c2cccc(Br)c12 (centres undefined)
Non-toxic: Activity [22] | Activity [23] | Activity [24] | Activity [25] | Activity [26] | Activity [27]
> 128 µg/mL: MIC [18] | MIC [19] | MIC [28] | MIC [29] | MIC [30] | MIC [31] | MIC [32]
32 µg/mL: MIC [1] | MIC [2] | MIC [3] | MIC [4] | MIC [5] | MIC [6] | MIC [7] | MIC [8] | MIC [9] | MIC [10] | MIC [11] | MIC [12]
128 µg/mL: MIC [13] | MIC [14] | MIC [15] | MIC [16] | MIC [17] | MIC [20]

Cl.Cl.NCC(NO)c1c[nH]c2ccc(Br)cc12 (centres undefined)
Non-toxic: Activity [22] | Activity [23] | Activity [24] | Activity [25] | Activity [26] | Activity [27]
128 µg/mL: MIC [18] | MIC [19]
16 µg/mL: MIC [1] | MIC [2] | MIC [3] | MIC [4] | MIC [5] | MIC [6] | MIC [7] | MIC [8] | MIC [9] | MIC [20]
64 µg/mL: MIC [13] | MIC [14] | MIC [15] | MIC [16] | MIC [17] | MIC [28] | MIC [29] | MIC [30] | MIC [31] | MIC [32]
8 µg/mL: MIC [10] | MIC [11] | MIC [12]

From ChEMBL document CHEMBL1777764, “Synthesis and evaluation of 1-(1H-indol-3-yl)ethanamine derivatives as new antibacterial agents” (Bioorg Med Chem, 2011)
